In ChEMBL document CHEMBL1138464, “Synthesis, conformation, and biological characterization of a sugar derivative of morphine that is a potent, long-lasting, and nontolerant antinociceptive” (J Med Chem, 2009):
Activity calls are given as the source filed them.

Experiments:
[1] = test system: Rattus norvegicus; test: Antinociceptive activity in Sprague-Dawley rat assessed as duration of antinociception at 5 mg/kg, ip by tail flick test; type: functional; details: route intraperitoneal
How it was run: (§1)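 Male Sprague-Dawley rats, housed singly at 21 °C on a 12 h light-dark cycle, tested in the light phase. Drug given ip in saline (100-500 µL). Tail flick: radiant heat from a 300 W bulb focused on the tail tip, withdrawal latency recorded. Pre-drug responders above 75% of cut-off excluded. Testing was blinded. Results are %MPE at 15 and 30 min and duration (h), mean of 12 animals, Mann-Whitney U-test.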

[2] = test system: Rattus norvegicus; test: Antinociceptive activity in Sprague-Dawley rat at 5 mg/kg, ip after 30 mins by tail flick test; type: functional; details: for MPE: route intraperitoneal; how it was run: as §1
[3] = test system: Rattus norvegicus; test: Antinociceptive activity in Sprague-Dawley rat at 5 mg/kg, ip after 15 mins by tail flick test; type: functional; details: route intraperitoneal; how it was run: as §1
[4] = test system: Rattus norvegicus; test: Antinociceptive activity in Sprague-Dawley rat assessed as effect on mechanical nociceptive threshold at 1 to 5 mg/kg, ip after 30 mins by paw pressure test; type: functional, organism-based
How it was run: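 Male Sprague-Dawley rats, drug given ip in saline. Paw pressure test run before tail flick in each animal. Operator blinded to treatment. Rats with pre-drug responses above 75% of cut-off excluded. Read-out taken 30 min post-injection. Statistics by Mann-Whitney U-test.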

[5] = test system: Rattus norvegicus; test: Antinociceptive activity in Sprague-Dawley rat at 1 mg/kg, ip after 30 mins by tail flick test; type: functional; details: for MPE: route intraperitoneal; how it was run: as §1
[6] = test system: Rattus norvegicus; test: Antinociceptive activity in Sprague-Dawley rat at 0.05 mg/kg, ip after 15 mins by tail flick test; type: functional; details: route intraperitoneal; how it was run: as §1
[7] = test system: Rattus norvegicus; test: Antinociceptive activity in Sprague-Dawley rat at 0.1 mg/kg, ip after 15 mins by tail flick test; type: functional; details: route intraperitoneal; how it was run: as §1
[8] = test system: Rattus norvegicus; test: Antinociceptive activity in Sprague-Dawley rat at 0.2 mg/kg, ip after 15 mins by tail flick test; type: functional; details: route intraperitoneal; how it was run: as §1
[9] = test system: Rattus norvegicus; test: Antinociceptive activity in Sprague-Dawley rat assessed as duration of antinociception at 0.1 mg/kg, ip by tail flick test; type: functional; details: route intraperitoneal; how it was run: as §1
[10] = test system: Rattus norvegicus; test: Antinociceptive activity in Sprague-Dawley rat at 0.01 mg/kg, ip after 30 mins by tail flick test; type: functional; details: route intraperitoneal; how it was run: as §1
[11] = test system: Rattus norvegicus; test: Antinociceptive activity in Sprague-Dawley rat assessed as duration of antinociception at 0.01 mg/kg, ip by tail flick test; type: functional; details: route intraperitoneal; how it was run: as §1
[12] = test system: Rattus norvegicus; test: Toxicity in Sprague-Dawley rat assessed as depression of mean arterial blood pressure at 1 mg/kg, iv administered for 60 secs measured for 30 mins; type: organism-based; parameters: dose 1 mg/kg, route intravenous; details: in vivo, 0.5 h
How it was run: (§2)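 Male Sprague-Dawley rats (250-300 g) under urethane anaesthesia (1.25 g/kg ip), kept at 37 °C, tracheotomised, with carotid and jugular cannulae. After ≥1 h stabilisation and a saline infusion, drug was given iv in saline over 60 ± 20 s. MAP, SAP, DAP and HR recorded for 30 min as % change from time zero. Student's t test and Newman-Keuls.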

[13] = test system: Rattus norvegicus; test: Antinociceptive activity in Sprague-Dawley rat at 0.5 mg/kg, ip after 15 mins by tail flick test; type: functional; details: route intraperitoneal; how it was run: as §1
[14] = test system: Rattus norvegicus; test: Antinociceptive activity in Sprague-Dawley rat at 0.02 mg/kg, ip after 30 mins by tail flick test; type: functional; details: route intraperitoneal; how it was run: as §1
[15] = test system: Rattus norvegicus; test: Antinociceptive activity in Sprague-Dawley rat at 1 mg/kg, ip after 15 mins by tail flick test; type: functional; details: route intraperitoneal; how it was run: as §1
[16] = test system: Rattus norvegicus; test: Antinociceptive activity in Sprague-Dawley rat at 0.05 mg/kg, ip administered once daily for 9 days measured daily after 30 mins by tail flick test; type: functional; details: route intraperitoneal
How it was run: (§3)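 Separate groups of male Sprague-Dawley rats (250-300 g) dosed ip once daily for 9 consecutive days. Tail flick latency (radiant heat to tail tip) measured daily 30 min after each injection. Response expressed as %MPE.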

[17] = test system: Rattus norvegicus; test: Antinociceptive activity in Sprague-Dawley rat assessed as effect on mechanical nociceptive threshold at 1 to 5 mg/kg, ip by paw pressure test in presence of naloxone; type: functional, organism-based
How it was run: (§4)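 Antinociception in male Sprague-Dawley rats given drug ip in saline and measured by tail flick or paw pressure. Reversal tested with naloxone, stated as 5 mg/kg ip in the table footnote and as 0.1 mg/kg in the text.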

[18] = test system: Rattus norvegicus; test: Antinociceptive activity in Sprague-Dawley rat at 0.2 mg/kg, ip after 30 mins by tail flick test; type: functional; details: route intraperitoneal; how it was run: as §1
[19] = test system: Rattus norvegicus; test: Antinociceptive activity in Sprague-Dawley rat assessed as duration of antinociception at 0.05 mg/kg, ip by tail flick test; type: functional; details: route intraperitoneal; how it was run: as §1
[20] = test system: Rattus norvegicus; test: Antinociceptive activity in Sprague-Dawley rat at 0.1 mg/kg, ip administered once daily for 9 days measured daily after 30 mins by tail flick test; type: functional; details: route intraperitoneal; how it was run: as §3
[21] = test system: Rattus norvegicus; test: Antinociceptive activity in Sprague-Dawley rat at 1 mg/kg, ip administered once daily for 9 days measured daily after 30 mins by tail flick test; type: functional; details: route intraperitoneal; how it was run: as §3
[22] = test system: Rattus norvegicus; test: Toxicity in Sprague-Dawley rat assessed as depression of heart rate at 1 mg/kg, iv administered for 60 secs measured for 30 mins; type: organism-based; parameters: dose 1 mg/kg, route intravenous; details: in vivo, 0.5 h; how it was run: as §2
[23] = test system: Rattus norvegicus; test: Antinociceptive activity in Sprague-Dawley rat assessed as duration of antinociception at 0.02 mg/kg, ip by tail flick test; type: functional; details: route intraperitoneal; how it was run: as §1
[24] = test system: Rattus norvegicus; test: Antinociceptive activity in Sprague-Dawley rat assessed as duration of antinociception at 0.5 mg/kg, ip by tail flick test; type: functional; details: route intraperitoneal; how it was run: as §1
[25] = test system: Rattus norvegicus; test: Antinociceptive activity in Sprague-Dawley rat at 0.1 mg/kg, ip after 30 mins by tail flick test; type: functional; details: route intraperitoneal; how it was run: as §1
[26] = target: Mu-type opioid receptor (Rattus norvegicus) (UniProt P33535); details: HEK293
[27] = test system: Rattus norvegicus; test: Antinociceptive activity in Sprague-Dawley rat assessed as duration of antinociception at 1 mg/kg, ip by tail flick test; type: functional; details: route intraperitoneal; how it was run: as §1
[28] = test system: Rattus norvegicus; test: Antinociceptive activity in Sprague-Dawley rat at 0.5 mg/kg, ip after 30 mins by tail flick test; type: functional; details: route intraperitoneal; how it was run: as §1
[29] = test system: Rattus norvegicus; test: Antinociceptive activity in Sprague-Dawley rat at 0.05 mg/kg, ip after 30 mins by tail flick test; type: functional; details: route intraperitoneal; how it was run: as §1
[30] = test system: Rattus norvegicus; test: Antinociceptive activity in Sprague-Dawley rat at 0.01 to 5 mg/kg, ip by tail flick test in presence of naloxone; type: functional, organism-based; how it was run: as §4
[31] = test system: Rattus norvegicus; test: Antinociceptive activity in ip dosed Sprague-Dawley rat at after 30 mins by tail flick test; type: functional, organism-based; how it was run: as §1
[32] = test system: Rattus norvegicus; test: Antinociceptive activity in Sprague-Dawley rat assessed as duration of antinociception at 0.2 mg/kg, ip by tail flick test; type: functional; details: route intraperitoneal; how it was run: as §1
[33] = organism: Rattus norvegicus; test: Toxicity in Sprague-Dawley rat assessed as body weight loss; type: organism-based; details: in vivo
[34] = test system: Rattus norvegicus; test: Antinociceptive activity in Sprague-Dawley rat at 0.02 mg/kg, ip after 15 mins by tail flick test; type: functional; details: route intraperitoneal; how it was run: as §1
[35] = test system: Rattus norvegicus; test: Antinociceptive activity in Sprague-Dawley rat at 5 mg/kg, ip administered once daily for 9 days measured daily after 30 mins by tail flick test; type: functional; details: route intraperitoneal; how it was run: as §3
[36] = test system: Rattus norvegicus; test: Toxicity in Sprague-Dawley rat assessed as depression of mean arterial blood pressure at 5 mg/kg, iv administered for 60 secs measured for 30 mins; type: organism-based; parameters: dose 5 mg/kg, route intravenous; details: in vivo, 0.5 h; how it was run: as §2
[37] = test system: Rattus norvegicus; test: Toxicity in Sprague-Dawley rat assessed as depression of heart rate at 5 mg/kg, iv administered for 60 secs measured for 30 mins; type: organism-based; parameters: dose 5 mg/kg, route intravenous; details: in vivo, 0.5 h; how it was run: as §2

Mu-type opioid receptor (Rattus norvegicus), sequence (P33535 whole entry): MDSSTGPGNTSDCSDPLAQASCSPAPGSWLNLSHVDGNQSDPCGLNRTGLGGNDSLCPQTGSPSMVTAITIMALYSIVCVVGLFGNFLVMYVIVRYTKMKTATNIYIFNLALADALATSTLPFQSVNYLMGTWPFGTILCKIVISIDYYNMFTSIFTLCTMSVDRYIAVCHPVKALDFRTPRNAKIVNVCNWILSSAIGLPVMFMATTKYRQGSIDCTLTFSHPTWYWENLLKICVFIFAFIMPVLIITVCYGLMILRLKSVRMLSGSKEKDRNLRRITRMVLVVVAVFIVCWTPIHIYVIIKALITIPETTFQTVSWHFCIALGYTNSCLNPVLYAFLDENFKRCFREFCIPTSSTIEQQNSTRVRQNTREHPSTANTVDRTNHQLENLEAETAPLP

CN1CC[C@]23c4c5ccc(O)c4O[C@H]2[C@@H](O)C=C[C@H]3[C@H]1C5.CN1CC[C@]23c4c5ccc(O)c4O[C@H]2[C@@H](O)C=C[C@H]3[C@H]1C5.O=S(=O)(O)O
Time [1]: 2.5 h | MPE [2]: 72% | MPE [3]: 45%

CN1CC[C@]23c4c5ccc(O)c4O[C@H]2[C@@H](O[C@@H]2O[C@H](C(=O)O)[C@@H](O)[C@H](O)[C@H]2O)C=C[C@H]3[C@H]1C5
Activity [4]: Active | Activity [2]: Active | Activity [5]: Active

CN1CC[C@]23c4c5ccc(O)c4O[C@H]2[C@@H](O[C@H]2O[C@H](CO)[C@@H](O)[C@H](O)[C@@H]2O)C=C[C@H]3[C@H]1C5
MPE [6]: 56% | MPE [7]: 50% | MPE [8]: 57% | Time [9]: 5 h | MPE [10]: 22% | Time [11]: 2 h | Activity [12]: Non-toxic | Activity [4]: Active | MPE [13]: 54% | MPE [14]: 51% | MPE [15]: 56% | Time [1]: 5 h | MPE [16]: 55% | Activity [17]: inactive | MPE [18]: 100% | Time [19]: 5 h | Activity [20]: 100% | MPE [21]: 100% | Activity [22]: Non-toxic | Time [23]: 3.5 h | MPE [2]: 100% | Time [24]: 5 h | MPE [25]: 100% | KiH [26]: 1.7 nM | KiL [26]: 55 nM | Time [27]: 5 h | MPE [28]: 100% | MPE [5]: 100% | MPE [29]: 84% | Activity [30]: inactive | IC50 [31]: 0.02 mg/kg | Time [32]: 5 h | Activity [33]: Non-toxic | MPE [34]: 19% | MPE [35]: 100% | MPE [3]: 83%

CN1CC[C@]23c4c5ccc(O)c4O[C@H]2[C@@H](O)C=C[C@H]3[C@H]1C5
Activity [4]: Active | KiH [26]: 2.5 nM | KiL [26]: 113 nM

CN1CC[C@]23c4c5ccc(O)c4O[C@H]2[C@@H](O)C=C[C@H]3[C@H]1C5 [MORPHINE]
Activity [36]: Toxic | Activity [12]: Non-toxic | Activity [37]: Toxic | MPE [5]: 35%
